{"source": "ChEMBL document CHEMBL1147117", "about": "“Novel synthetic antimicrobial peptides against Streptococcus mutans” (2007)", "format_in_all_cases": "functional", "key": {"Streptococcus mutans [1]": {"tested_on": "Streptococcus mutans", "experiment": "Antibacterial activity against Streptococcus mutans after 16 to 20 hrs", "outline": "(§1)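 Broth microdilution in TH broth or Veillonella medium. Overnight cultures grown to OD600 0.75 to 0.8 were diluted to 1 x 10^5 CFU/ml. Peptide was serially diluted 1:2 from 500 or 512 µg/ml down to 1.95 or 2 µg/ml, with a methanol solvent control. Incubation was 16 to 20 h at 37°C, anaerobic, without shaking. MIC was read visually as the last clear well. Run in triplicate.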"}, "Streptococcus gordonii": {"tested_on": "Streptococcus gordonii", "experiment": "Antibacterial activity against Streptococcus gordonii Challis DL1 after 16 to 20 hrs", "outline": "as §1"}, "Streptococcus mitis": {"tested_on": "Streptococcus mitis", "experiment": "Antibacterial activity against Streptococcus mitis ATCC 903 after 16 to 20 hrs", "outline": "as §1"}, "Streptococcus sanguinis": {"tested_on": "Streptococcus sanguinis", "experiment": "Antibacterial activity against Streptococcus sanguinis NY101 after 16 to 20 hrs", "outline": "as §1"}, "Lacticaseibacillus casei": {"tested_on": "Lacticaseibacillus casei", "experiment": "Antibacterial activity against Lactobacillus casei ATCC 4646 after 16 to 20 hrs", "outline": "as §1"}, "Veillonella atypica": {"tested_on": "Veillonella atypica", "experiment": "Antibacterial activity against Veillonella atypica PK1910 after 16 to 20 hrs", "outline": "as §1"}, "Streptococcus mutans [2]": {"tested_on": "Streptococcus mutans", "experiment": "Bactericidal activity against Streptococcus mutans UA159 assessed as time required to kill 3 log10 of recoverable CFU/ml at 25 ug/ml relative to untreated control", "outline": "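Time-kill assay. Overnight UA159 cultures were diluted in medium to 0.5 x 10^6 to 1 x 10^6 CFU/ml and exposed to 25 µg/ml peptide. At each time point a 10-µl aliquot was diluted 1:50 into growth medium and plated on TH agar; whole 1-ml samples were plated when survivors were below 3,000 CFU/ml. TC is the time for survivors to fall 3 log10 below untreated CFU/ml. Repeated 3 to 5 times.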"}}, "note": "Where a SMILES comes first, the peptide text is derived from it.", "data": [{"compound": "H-KLLQTFNQIFR-OH", "values": [{"measurement": "MIC", "setting": "Streptococcus mutans [1]", "value": "> 125", "unit": "µg/mL"}]}, {"compound": "H-FKKFWKWFRRFGGGRWRWRWF-NH2", "values": [{"measurement": "MIC", "setting": "Streptococcus mutans [1]", "value": 4, "unit": "µg/mL"}, {"measurement": "MIC", "setting": "Streptococcus gordonii", "value": 32, "unit": "µg/mL"}, {"measurement": "MIC", "setting": "Streptococcus mitis", "value": 64, "unit": "µg/mL"}, {"measurement": "MIC", "setting": "Streptococcus sanguinis", "value": 16, "unit": "µg/mL"}, {"measurement": "MIC", "setting": "Lacticaseibacillus casei", "value": 8, "unit": "µg/mL"}, {"measurement": "MIC", "setting": "Veillonella atypica", "value": 8, "unit": "µg/mL"}]}, {"compound": "H-RWRWRWR-OH", "values": [{"measurement": "MIC", "setting": "Streptococcus mutans [1]", "value": 32, "unit": "µg/mL"}]}, {"compound": "H-KLKKLLKHLHHLLH-NH2", "values": [{"measurement": "MIC", "setting": "Streptococcus mutans [1]", "value": 8, "unit": "µg/mL"}]}, {"compound": "H-RWRWRWFASASARWRWRWF-NH2", "values": [{"measurement": "MIC", "setting": "Streptococcus mutans [1]", "value": 16, "unit": "µg/mL"}, {"measurement": "Time", "setting": "Streptococcus mutans [2]", "value": 45, "unit": "min"}]}, {"compound": "H-RWRWRWFPSGSPRWRWRWF-NH2", "values": [{"measurement": "MIC", "setting": "Streptococcus mutans [1]", "value": 32, "unit": "µg/mL"}, {"measurement": "Time", "setting": "Streptococcus mutans [2]", "value": 270, "unit": "min"}]}, {"compound": "H-RWRWRWFGGGFKKFWKWFRRF-NH2", "values": [{"measurement": "MIC", "setting": "Streptococcus mutans [1]", "value": 4, "unit": "µg/mL"}, {"measurement": "MIC", "setting": "Streptococcus gordonii", "value": 16, "unit": "µg/mL"}, {"measurement": "MIC", "setting": "Streptococcus mitis", "value": 64, "unit": "µg/mL"}, {"measurement": "MIC", "setting": "Streptococcus sanguinis", "value": 8, "unit": "µg/mL"}, {"measurement": "MIC", "setting": "Lacticaseibacillus casei", "value": 8, "unit": "µg/mL"}, {"measurement": "MIC", "setting": "Veillonella atypica", "value": 8, "unit": "µg/mL"}]}, {"compound": "Cl.N=C(N)NCCC[C@H](NC(=O)[C@H](CCCNC(=N)N)NC(=O)[C@@H](N)CCCNC(=N)N)C(=O)N[C@@H](CCCCN)C(=O)N[C@@H](Cc1c[nH]c2ccccc12)C(=O)N[C@@H](Cc1c[nH]c2ccccc12)C(=O)N[C@@H](CCCCN)C(=O)O", "note": "(H-RRRKWWK-OH)", "values": [{"measurement": "MIC", "setting": "Streptococcus mutans [1]", "value": 125, "unit": "µg/mL"}]}, {"compound": "H-LYHFLHWFQRF-NH2", "values": [{"measurement": "MIC", "setting": "Streptococcus mutans [1]", "value": 125, "unit": "µg/mL"}]}, {"compound": "H-KLKKLLKRWRRWWR-OH", "values": [{"measurement": "MIC", "setting": "Streptococcus mutans [1]", "value": 8, "unit": "µg/mL"}]}, {"compound": "H-IKTLLHFFQRF-NH2", "values": [{"measurement": "MIC", "setting": "Streptococcus mutans [1]", "value": 32, "unit": "µg/mL"}]}, {"compound": "H-RRRWWWK-OH", "values": [{"measurement": "MIC", "setting": "Streptococcus mutans [1]", "value": 31.2, "unit": "µg/mL"}]}, {"compound": "H-IKQLLHFFQRFGGGRWRWRWF-NH2", "values": [{"measurement": "MIC", "setting": "Streptococcus mutans [1]", "value": 4, "unit": "µg/mL"}, {"measurement": "MIC", "setting": "Streptococcus gordonii", "value": 32, "unit": "µg/mL"}, {"measurement": "MIC", "setting": "Streptococcus mitis", "value": 64, "unit": "µg/mL"}, {"measurement": "MIC", "setting": "Streptococcus sanguinis", "value": 16, "unit": "µg/mL"}, {"measurement": "MIC", "setting": "Lacticaseibacillus casei", "value": 16, "unit": "µg/mL"}, {"measurement": "MIC", "setting": "Veillonella atypica", "value": 8, "unit": "µg/mL"}]}, {"compound": "H-RRRWWWFGGGRRRWWWF-NH2", "values": [{"measurement": "MIC", "setting": "Streptococcus mutans [1]", "value": 16, "unit": "µg/mL"}, {"measurement": "Time", "setting": "Streptococcus mutans [2]", "value": 270, "unit": "min"}]}, {"compound": "H-RRRFWWR-OH", "values": [{"measurement": "MIC", "setting": "Streptococcus mutans [1]", "value": 31.2, "unit": "µg/mL"}]}, {"compound": "H-FKKFWKWFRRF-NH2", "values": [{"measurement": "MIC", "setting": "Streptococcus mutans [1]", "value": 8, "unit": "µg/mL"}, {"measurement": "MIC", "setting": "Streptococcus gordonii", "value": 32, "unit": "µg/mL"}, {"measurement": "MIC", "setting": "Streptococcus mitis", "value": 32, "unit": "µg/mL"}, {"measurement": "MIC", "setting": "Streptococcus sanguinis", "value": 32, "unit": "µg/mL"}, {"measurement": "MIC", "setting": "Lacticaseibacillus casei", "value": 32, "unit": "µg/mL"}, {"measurement": "MIC", "setting": "Veillonella atypica", "value": 16, "unit": "µg/mL"}]}, {"compound": "H-RWRKRWK-OH", "values": [{"measurement": "MIC", "setting": "Streptococcus mutans [1]", "value": 125, "unit": "µg/mL"}]}, {"compound": "H-RVLNQVKQILK-OH", "values": [{"measurement": "MIC", "setting": "Streptococcus mutans [1]", "value": "> 125", "unit": "µg/mL"}]}, {"compound": "H-RWRWRWFRWRWRWF-NH2", "values": [{"measurement": "MIC", "setting": "Streptococcus mutans [1]", "value": 16, "unit": "µg/mL"}, {"measurement": "Time", "setting": "Streptococcus mutans [2]", "value": 50, "unit": "min"}]}, {"compound": "H-FKTFLQWLHRF-NH2", "values": [{"measurement": "MIC", "setting": "Streptococcus mutans [1]", "value": 16, "unit": "µg/mL"}]}, {"compound": "H-LQLLKQLLKLLKQF-NH2", "values": [{"measurement": "MIC", "setting": "Streptococcus mutans [1]", "value": 8, "unit": "µg/mL"}]}, {"compound": "H-RRRWWWFPSGSPRRRWWWF-NH2", "values": [{"measurement": "MIC", "setting": "Streptococcus mutans [1]", "value": 32, "unit": "µg/mL"}, {"measurement": "Time", "setting": "Streptococcus mutans [2]", "value": 420, "unit": "min"}]}, {"compound": "H-RRRRWWW-OH", "values": [{"measurement": "MIC", "setting": "Streptococcus mutans [1]", "value": 16, "unit": "µg/mL"}]}, {"compound": "H-YLLTEFQHLFK-OH", "values": [{"measurement": "MIC", "setting": "Streptococcus mutans [1]", "value": "> 125", "unit": "µg/mL"}]}, {"compound": "H-RWRRLLKKLHHLLHGGGFKKFWKWFRRF-NH2", "values": [{"measurement": "MIC", "setting": "Streptococcus mutans [1]", "value": 4, "unit": "µg/mL"}, {"measurement": "MIC", "setting": "Streptococcus gordonii", "value": 16, "unit": "µg/mL"}, {"measurement": "MIC", "setting": "Streptococcus mitis", "value": 32, "unit": "µg/mL"}, {"measurement": "MIC", "setting": "Streptococcus sanguinis", "value": 16, "unit": "µg/mL"}, {"measurement": "MIC", "setting": "Lacticaseibacillus casei", "value": 8, "unit": "µg/mL"}, {"measurement": "MIC", "setting": "Veillonella atypica", "value": 8, "unit": "µg/mL"}]}, {"compound": "H-RWRWRWFGGGLKRFLKWFKRF-NH2", "values": [{"measurement": "MIC", "setting": "Streptococcus mutans [1]", "value": 8, "unit": "µg/mL"}, {"measurement": "MIC", "setting": "Streptococcus gordonii", "value": 32, "unit": "µg/mL"}, {"measurement": "MIC", "setting": "Streptococcus mitis", "value": 64, "unit": "µg/mL"}, {"measurement": "MIC", "setting": "Streptococcus sanguinis", "value": 16, "unit": "µg/mL"}, {"measurement": "MIC", "setting": "Lacticaseibacillus casei", "value": 8, "unit": "µg/mL"}, {"measurement": "MIC", "setting": "Veillonella atypica", "value": 16, "unit": "µg/mL"}]}, {"compound": "H-RILKELKNLFK-OH", "values": [{"measurement": "MIC", "setting": "Streptococcus mutans [1]", "value": "> 250", "unit": "µg/mL"}]}, {"compound": "H-AKRLLKVLKRF-NH2", "values": [{"measurement": "MIC", "setting": "Streptococcus mutans [1]", "value": 16, "unit": "µg/mL"}]}, {"compound": "H-RWRRLLKKLHHLLH-NH2", "values": [{"measurement": "MIC", "setting": "Streptococcus mutans [1]", "value": 8, "unit": "µg/mL"}, {"measurement": "MIC", "setting": "Streptococcus gordonii", "value": 16, "unit": "µg/mL"}, {"measurement": "MIC", "setting": "Streptococcus mitis", "value": 32, "unit": "µg/mL"}, {"measurement": "MIC", "setting": "Streptococcus sanguinis", "value": 16, "unit": "µg/mL"}, {"measurement": "MIC", "setting": "Lacticaseibacillus casei", "value": 16, "unit": "µg/mL"}, {"measurement": "MIC", "setting": "Veillonella atypica", "value": 4, "unit": "µg/mL"}]}, {"compound": "H-KLAQKVKRVLR-OH", "values": [{"measurement": "MIC", "setting": "Streptococcus mutans [1]", "value": "> 125", "unit": "µg/mL"}]}, {"compound": "H-RWRWRWF-NH2", "values": [{"measurement": "MIC", "setting": "Streptococcus mutans [1]", "value": 125, "unit": "µg/mL"}, {"measurement": "MIC", "setting": "Streptococcus gordonii", "value": 32, "unit": "µg/mL"}, {"measurement": "MIC", "setting": "Streptococcus mitis", "value": 32, "unit": "µg/mL"}, {"measurement": "MIC", "setting": "Streptococcus sanguinis", "value": 32, "unit": "µg/mL"}, {"measurement": "MIC", "setting": "Lacticaseibacillus casei", "value": 32, "unit": "µg/mL"}, {"measurement": "MIC", "setting": "Veillonella atypica", "value": 64, "unit": "µg/mL"}, {"measurement": "Time", "setting": "Streptococcus mutans [2]", "value": 220, "unit": "min"}]}, {"compound": "H-FKKFWKWFRRFGGGRWRRLLKKLHHLLH-NH2", "values": [{"measurement": "MIC", "setting": "Streptococcus mutans [1]", "value": 16, "unit": "µg/mL"}]}, {"compound": "H-ATHLLHALQRF-NH2", "values": [{"measurement": "MIC", "setting": "Streptococcus mutans [1]", "value": "> 250", "unit": "µg/mL"}]}, {"compound": "H-LKLLKKLLKLLKKF-NH2", "values": [{"measurement": "MIC", "setting": "Streptococcus mutans [1]", "value": 8, "unit": "µg/mL"}]}, {"compound": "H-KLAENVKEILR-NH2", "values": [{"measurement": "MIC", "setting": "Streptococcus mutans [1]", "value": "> 250", "unit": "µg/mL"}]}, {"compound": "H-KLVQQLKNIFR-OH", "values": [{"measurement": "MIC", "setting": "Streptococcus mutans [1]", "value": "> 125", "unit": "µg/mL"}]}, {"compound": "H-RRRWWWFASASARRRWWWF-NH2", "values": [{"measurement": "MIC", "setting": "Streptococcus mutans [1]", "value": 32, "unit": "µg/mL"}, {"measurement": "Time", "setting": "Streptococcus mutans [2]", "value": 480, "unit": "min"}]}]}
